Results pooled from the literature.
Target: Carbonic anhydrase 2 (CA2, Homo sapiens, UniProt P00918)
Read-out: enzyme activity
Mode: inhibitor
Method: absorbance

The IC50 of `OC1CCN(c2ccc(/C=N/NC(=S)NCCc3ccccc3)cc2)CC1` is reported as 641 nM.
With `NS(=O)(=O)c1cccc(Nc2nc(-c3cc4cc(Br)ccc4oc3=O)cs2)c1` the IC50 was 680 nM.
The IC50 of `NS(=O)(=O)c1ccc(-c2ccc(Nc3ccc(F)c(Cl)c3)cc2)cc1` is reported as 380 nM.
The IC50 of `OCCOCCN1CCN(C(c2ccccc2)c2ccc(Cl)cc2)CC1` (centres unmarked) is reported as 18200 nM (pH 7.4).
With `CN1CCN(c2nc(-c3cc4cc(Br)ccc4oc3=O)cs2)CC1` the IC50 was 4120 nM.
With `CC1=C(/C=C/C(C)=C/C=C/C(C)=C\C(=O)O)C(C)(C)CCC1` the IC50 was 10900 nM (pH 7.4).
With `NS(=O)(=O)c1ccc(-c2ccc(Nc3ccc(Cl)cc3)cc2)cc1` the IC50 was 2110 nM.
The IC50 of `Cc1cccc(C)c1NC(=S)N/N=C/c1ccc(N2CCC(O)CC2)cc1` is reported as 424 nM.
The IC50 of `CS(=O)(=O)Nc1ccc(Nc2nc(-c3cc4cc(Br)ccc4oc3=O)cs2)cc1Oc1ccccc1` is reported as 380 nM.
For `OC1CCN(c2ccc(/C=N/NC(=S)NC3CCCCC3)cc2)CC1`, the IC50 was 465 nM.
`C[C@H]1c2cccc(O)c2C(=O)C2=C(O)[C@]3(O)C(=O)C(C(N)=O)=C(O)[C@@H](N(C)C)[C@@H]3[C@@H](O)[C@@H]21` gave an IC50 of 14200 nM (pH 7.4).
